For experiment [1], the target named is Somatostatin receptor type 3 (Homo sapiens, UniProt P32745). In words: Binding affinity to human sst3 by in vitro receptor autoradiography assay.
For experiment [2], the target named is Somatostatin receptor type 2 (Rattus norvegicus) (UniProt P30680). In words: Inhibition of sst2 in rat trachea assessed as effect on EFS-induced CGRP release in stimulated and poststimulated tracheal fraction at 500 nM after 8 mins by radioimmunoassay technique relative to control. Set-up: scale not given: the % may be the effect or the level left. It is filed as tissue-based. The procedure, abridged:
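Whole tracheae from exsanguinated, deeply anaesthetised rats, two per 1.8 mL organ bath, equilibrated 60 min with oxygenated Krebs (pH 7.2, 37 °C, 1 mL/min perfusion). Three static 8 min fractions; EFS (40 V, 0.1 ms, 10 Hz, 120 s) in the second. Peptide (500 nM) added at the start of fractions 2 and 3. CGRP measured by RIA in 200 μL samples, normalised to wet tissue weight; n = 5.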

The target of experiment [3] is Somatostatin receptor type 1 (Homo sapiens, UniProt P30872). Briefly: Binding affinity to human sst1 by in vitro receptor autoradiography assay.
Chain of Somatostatin receptor type 1 (P30872 whole entry): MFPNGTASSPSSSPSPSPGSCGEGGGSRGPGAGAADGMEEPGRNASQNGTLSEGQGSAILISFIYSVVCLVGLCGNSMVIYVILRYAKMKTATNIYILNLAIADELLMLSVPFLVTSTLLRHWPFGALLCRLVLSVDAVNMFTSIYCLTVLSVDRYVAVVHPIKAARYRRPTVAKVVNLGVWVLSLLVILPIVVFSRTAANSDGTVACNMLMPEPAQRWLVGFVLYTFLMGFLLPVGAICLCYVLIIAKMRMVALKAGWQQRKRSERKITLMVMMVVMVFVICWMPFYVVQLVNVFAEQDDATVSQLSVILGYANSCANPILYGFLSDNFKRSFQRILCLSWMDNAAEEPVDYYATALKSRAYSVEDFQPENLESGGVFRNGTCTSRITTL
The target in experiment [4] is Somatostatin receptor type 5 (Homo sapiens, UniProt P35346). Briefly: Binding affinity to human sst5 by in vitro receptor autoradiography assay.
Chain of Somatostatin receptor type 5 (P35346 whole entry): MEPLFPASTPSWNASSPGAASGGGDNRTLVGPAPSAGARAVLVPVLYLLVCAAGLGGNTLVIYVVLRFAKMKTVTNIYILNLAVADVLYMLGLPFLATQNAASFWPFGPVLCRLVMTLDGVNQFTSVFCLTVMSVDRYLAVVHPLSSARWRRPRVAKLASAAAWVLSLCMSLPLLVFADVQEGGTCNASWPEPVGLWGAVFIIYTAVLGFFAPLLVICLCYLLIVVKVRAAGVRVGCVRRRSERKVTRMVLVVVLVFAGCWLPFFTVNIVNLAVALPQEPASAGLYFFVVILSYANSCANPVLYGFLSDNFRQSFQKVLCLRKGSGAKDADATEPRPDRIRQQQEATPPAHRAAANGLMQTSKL
Experiment [5] concerns the target Somatostatin receptor type 2 (Homo sapiens, UniProt P30874). In words: Binding affinity to human sst2 by in vitro receptor autoradiography assay.
The target in experiment [6] is Somatostatin receptor type 4 (Homo sapiens, UniProt P31391). Briefly: Binding affinity to human sst4 by in vitro receptor autoradiography assay.
Chain of Somatostatin receptor type 4 (P31391 whole entry): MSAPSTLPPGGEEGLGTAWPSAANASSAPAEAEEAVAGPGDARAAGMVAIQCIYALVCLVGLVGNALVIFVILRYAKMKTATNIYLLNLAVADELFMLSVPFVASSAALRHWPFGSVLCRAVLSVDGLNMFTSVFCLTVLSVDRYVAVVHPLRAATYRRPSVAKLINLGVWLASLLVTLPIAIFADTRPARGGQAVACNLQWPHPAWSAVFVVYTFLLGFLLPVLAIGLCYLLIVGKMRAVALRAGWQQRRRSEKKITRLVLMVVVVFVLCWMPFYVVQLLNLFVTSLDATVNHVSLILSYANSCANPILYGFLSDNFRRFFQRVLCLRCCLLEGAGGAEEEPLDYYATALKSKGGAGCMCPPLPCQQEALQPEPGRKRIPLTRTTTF
Another experiment relates to Rattus norvegicus. In words: Antiinflammatory activity in rat assessed as inhibition of mustard oil-evoked acute neurogenic plasma protein extravasation in paw skin at 100 ug/kg, ip […] administered 10 mins before induction of inflammation. It is filed as functional. The procedure, abridged:
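Rats received peptide 100 μg/kg ip 10 min before inflammation was induced with 1% mustard oil on dorsal paw skin; solvent-only controls run alongside. Read-out: Evans blue accumulated per g wet skin, given as mean + SEM, n = 6–10. Tested in blocks of 14–15 rats per day over 6 days, with treatments randomized. Mann–Whitney U test vs solvent.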

Active and inactive are the calls of the source. The rule behind the calls is not given here.

A word on the IC50: it is the concentration at which inhibition is half-maximal. As usually defined, the inhibition in vivo is how much of the control response was suppressed.

Chain of Somatostatin receptor type 2 (P30874 whole entry): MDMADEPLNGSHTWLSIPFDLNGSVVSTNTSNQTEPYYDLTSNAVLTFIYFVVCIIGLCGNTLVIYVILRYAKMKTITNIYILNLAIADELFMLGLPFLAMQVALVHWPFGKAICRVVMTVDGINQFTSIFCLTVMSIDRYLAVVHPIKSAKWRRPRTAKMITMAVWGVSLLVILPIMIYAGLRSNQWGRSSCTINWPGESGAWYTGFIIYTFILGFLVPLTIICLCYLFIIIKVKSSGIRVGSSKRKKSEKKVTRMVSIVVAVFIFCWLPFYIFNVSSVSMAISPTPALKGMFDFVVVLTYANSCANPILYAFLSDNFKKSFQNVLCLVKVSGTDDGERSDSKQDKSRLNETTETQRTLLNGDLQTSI
Chain of Somatostatin receptor type 2 (Rattus norvegicus) (P30680 whole entry, the tested form may be a part): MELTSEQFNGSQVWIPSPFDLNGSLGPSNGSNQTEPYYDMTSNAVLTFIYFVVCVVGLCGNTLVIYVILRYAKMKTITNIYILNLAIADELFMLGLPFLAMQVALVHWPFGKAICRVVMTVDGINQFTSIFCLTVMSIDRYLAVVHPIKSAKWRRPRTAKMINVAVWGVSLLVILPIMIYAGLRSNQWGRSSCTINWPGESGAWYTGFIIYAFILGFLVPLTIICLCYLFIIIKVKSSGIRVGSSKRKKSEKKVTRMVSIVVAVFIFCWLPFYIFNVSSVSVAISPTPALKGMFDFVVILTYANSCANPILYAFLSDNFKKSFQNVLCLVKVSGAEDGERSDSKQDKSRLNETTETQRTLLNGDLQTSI
Chain of Somatostatin receptor type 3 (P32745 whole entry): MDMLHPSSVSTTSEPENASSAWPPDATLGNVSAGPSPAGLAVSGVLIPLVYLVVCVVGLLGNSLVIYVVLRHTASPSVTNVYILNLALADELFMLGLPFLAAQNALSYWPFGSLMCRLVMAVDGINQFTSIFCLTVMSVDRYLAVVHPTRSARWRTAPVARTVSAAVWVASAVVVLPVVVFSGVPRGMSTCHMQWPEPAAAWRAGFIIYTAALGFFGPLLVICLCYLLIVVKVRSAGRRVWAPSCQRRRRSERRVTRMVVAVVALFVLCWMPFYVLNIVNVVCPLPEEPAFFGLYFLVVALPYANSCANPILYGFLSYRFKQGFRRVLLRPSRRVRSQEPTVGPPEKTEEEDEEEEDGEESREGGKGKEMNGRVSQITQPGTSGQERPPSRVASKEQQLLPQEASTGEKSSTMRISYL

On to `CC(C)[C@@H]1NC(=O)[C@H](CCCCN)NC(=O)[C@@H](Cc2c[nH]c3ccccc23)NC(=O)[C@H](Cc2ccc(O)cc2)NC(=O)[C@H](C)N(C)C(=O)[C@H](Cc2ccccc2)NC1=O` [SEGLITIDE], for which the IC50 in experiment [1] is 105 nM; in experiment [3], over 1000 nM; in experiment [4], 81 nM. For the same compound, the Activity in experiment [2] was 294%.

On to `CC(C)[C@@H]1NC(=O)[C@H](CCCCN)NC(=O)[C@@H](Cc2c[nH]c3ccccc23)NC(=O)[C@H](Cc2ccc(O)cc2)NC(=O)[C@H](C)N(C)C(=O)[C@H](Cc2ccccc2)N(C)C1=O`, for which the half-maximal inhibitory concentration (IC50) in experiment [5] was 4.4 nM; in experiment [1] it was 98 nM; in experiment [6], over 1000 nM; in experiment [3], over 1000 nM; in experiment [4] it was 53 nM. Also, the Activity in experiment [2] was 355%.

Turning to `CC(C)[C@@H]1NC(=O)[C@H](CCCCN)N(C)C(=O)[C@@H](Cc2c[nH]c3ccccc23)NC(=O)[C@H](Cc2ccc(O)cc2)NC(=O)[C@H](C)N(C)C(=O)[C@H](Cc2ccccc2)N(C)C1=O`, the 50% inhibitory concentration (IC50) was 4.1 nM in experiment [5]; 175 nM in experiment [1]; 373 nM in experiment [6]; over 1000 nM in experiment [3]; 137 nM in experiment [4]. Also, the Activity in experiment [2] was 343%.

As for `CC(C)[C@@H]1NC(=O)[C@H](CCCCN)N(C)C(=O)[C@@H](Cc2c[nH]c3ccccc23)N(C)C(=O)[C@H](Cc2ccc(O)cc2)NC(=O)[C@H](C)N(C)C(=O)[C@H](Cc2ccccc2)NC1=O`, the inhibition result in the experiment on Rattus norvegicus is “inactive”. The half-inhibitory concentration (IC50) in experiment [5] was 3.1 nM; in experiment [1] it was 172 nM; in experiment [6], over 1000 nM; in experiment [3], over 1000 nM; in experiment [4], 196 nM. The Activity in experiment [2] was 153%.

Turning to `CC(C)[C@@H]1NC(=O)[C@H](CCCCN)N(C)C(=O)[C@@H](Cc2c[nH]c3ccccc23)NC(=O)[C@H](Cc2ccc(O)cc2)NC(=O)[C@H](C)N(C)C(=O)[C@H](Cc2ccccc2)NC1=O`, in the experiment with Rattus norvegicus, the inhibition result was “inactive”. The IC50 is 4.2 nM in experiment [5]; 308 nM in experiment [1]; over 1000 nM in experiment [6]; over 1000 nM in experiment [3]; 247 nM in experiment [4]. Also, in experiment [2], the Activity turned out to be 182%.

As to `CC(C)[C@@H]1NC(=O)[C@H](CCCCN)NC(=O)[C@@H](Cc2c[nH]c3ccccc23)N(C)C(=O)[C@H](Cc2ccc(O)cc2)NC(=O)[C@H](C)N(C)C(=O)[C@H](Cc2ccccc2)NC1=O`, the half-maximal inhibitory concentration (IC50) was 5.5 nM in experiment [5]; 205 nM in experiment [1]; over 1000 nM in experiment [6]; over 1000 nM in experiment [3]; 126 nM in experiment [4]. For the same compound, the Activity in experiment [2] is 360%.

On to `CC(C)[C@@H]1NC(=O)[C@H](CCCCN)N(C)C(=O)[C@@H](Cc2c[nH]c3ccccc23)N(C)C(=O)[C@H](Cc2ccc(O)cc2)NC(=O)[C@H](C)N(C)C(=O)[C@H](Cc2ccccc2)N(C)C1=O`, for which the inhibition in vivo at 0.1 mg/kg with Rattus norvegicus worked out at 40%. Besides, the IC50 was 44 nM in experiment [5]; 200 nM in experiment [1]; over 1000 nM in experiment [6]; over 1000 nM in experiment [3]; 263 nM in experiment [4]. Further, the Activity in experiment [2] is 100%.

For the compound `CC(C)[C@@H]1NC(=O)[C@H](CCCCN)NC(=O)[C@@H](Cc2c[nH]c3ccccc23)N(C)C(=O)[C@H](Cc2ccc(O)cc2)NC(=O)[C@H](C)N(C)C(=O)[C@H](Cc2ccccc2)N(C)C1=O`, the IC50 in experiment [5] is 45 nM; in experiment [1], 82 nM; in experiment [6] it was over 1000 nM; in experiment [3] it was over 1000 nM; in experiment [4] it was 76 nM. Further, the Activity in experiment [2] amounted to 268%.

(Values after ChEMBL document CHEMBL2010647, “N-Methylated sst2 Selective Somatostatin Cyclic Peptide Analogue as a Potent Candidate for Treating Neurogenic Inflammation” (ACS Med Chem Lett, 2011).)
